Measurements taken from ChEMBL document CHEMBL1156778, “Synthesis and structure-activity studies of biphenyl analogues of the tuberculosis drug (6S)-2-nitro-6-{[4-(trifluoromethoxy)benzyl]oxy}-6,7-dihydro-5H-imidazo[2,1-b][1,3]oxazine (PA-824)” (J Med Chem, 2010).
pIC50: −log10 of the molar value. Values after ≈ are worked out from the molar mass of the structure shown.

Experiments:
[1] = test system: Mycobacterium tuberculosis; assay: Antitubercular activity against Mycobacterium tuberculosis H37Rv in aerobic condition after 7 days by microplate alamar blue assay; type: functional; settings: 168 h
Procedure, shortened: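 M. tuberculosis H37Rv, replicating culture; 8-day microplate assay with Alamar blue added on day 7 to read growth. […] Mean of at least two independent determinations ± SD.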

[2] = test system: Vero; assay: Cytotoxicity against african green monkey Vero cells after 72 hrs by MTS assay; type: cell-based; settings: Chlorocebus sabaeus
Procedure, shortened: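 VERO cells (CCL-81), 72 h exposure, tetrazolium dye read-out.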

[3] = test system: Mycobacterium tuberculosis; assay: Antitubercular activity against Mycobacterium tuberculosis H37Rv in anaerobic condition after 7 days by low oxygen recovery assay; type: functional; settings: 168 h
[4] = test system: Mycobacterium tuberculosis; assay: Antitubercular activity against Mycobacterium tuberculosis H37Rv infected in BALB/c mouse measured per mouse at 100 mg/kg, po daily for 5 days a week for 3 weeks; type: functional
[5] = test system: Mycobacterium tuberculosis; assay: Antitubercular activity against Mycobacterium tuberculosis H37Rv infected in BALB/c mouse assessed as ratio of lung CFU for compound to lung CFU for PA-824 at 100 mg/kg, po daily for 5 days a week for 3 weeks; type: functional
[6] = Metabolic stability in pooled CD1 mouse liver microsomes assessed as compound remaining after 1 hr by LC-MS-MS; type: ADME, Microsome; settings: read-out: Stability
Procedure, shortened: (§1)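 Test compound at 1 μM with pooled CD-1 mouse or human liver microsomes (0.5 mg/mL protein) and NADPH-regenerating system (3.3 mM MgCl2, 3.3 mM G6P, 0.4 U/mL G6PD, 1.3 mM NADP+) in 75 mM phosphate, pH 7.4, 0.5% DMSO, 37 °C. Stopped at 0 and 60 min with MeCN containing metoprolol internal standard. LC-MS/MS (ESI, SRM), duplicates. % remaining = 100 × mean peak-area ratio at 60 min / at 0 min.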

[7] = Metabolic stability in pooled human liver microsomes assessed as compound remaining after 1 hr by LC-MS-MS; type: ADME, Microsome; settings: read-out: Stability; procedure, shortened: as §1

Compound	MIC [1] [µM]	pIC50 [2]	MIC [3] [µM]	CFU [4]	fold change (FC) [5]	remaining at 1 h [6] [%]	remaining at 1 h [7] [%]
O=[N+]([O-])c1cn2c(n1)OC[C@@H](OCc1cccc(-c3cccc(OCCCO)c3)c1)C2	0.58 (≈ 0.247 µg/mL)	< 3.90	2.5 (≈ 1.06 µg/mL)	–	–	–	–
O=[N+]([O-])c1cn2c(n1)OC[C@@H](OCc1ccc(-c3ccc(OC(F)(F)F)cc3Cl)cc1)C2	0.04 (≈ 0.0188 µg/mL)	< 3.90	0.78 (≈ 0.366 µg/mL)	390	23	86	91
O=[N+]([O-])c1cn2c(n1)OC[C@@H](OCc1ccccc1-c1ccc3ccccc3c1)C2	1.6 (≈ 0.642 µg/mL)	< 3.90	3.1 (≈ 1.24 µg/mL)	–	–	–	–
O=[N+]([O-])c1cn2c(n1)OC[C@@H](OCc1cccc(-c3cccc(C(F)(F)F)c3)c1)C2	0.34 (≈ 0.143 µg/mL)	< 3.90	2.9 (≈ 1.22 µg/mL)	–	–	–	–
O=[N+]([O-])c1cn2c(n1)OC[C@@H](OCc1ccc(-c3ccc(Oc4ccccc4)cc3)cc1)C2	0.04 (≈ 0.0177 µg/mL)	< 3.90	2.7 (≈ 1.2 µg/mL)	330000	<0.01	48	22
O=[N+]([O-])c1cn2c(n1)OC[C@@H](OCc1ccc(-c3ccc(CO)cc3)cc1)C2	0.54 (≈ 0.206 µg/mL)	< 3.90	3.7 (≈ 1.41 µg/mL)	–	–	–	–
O=[N+]([O-])c1cn2c(n1)OC[C@@H](OCc1cccc(-c3ccc(OCCCO)cc3)c1)C2	0.36 (≈ 0.153 µg/mL)	< 3.90	1.5 (≈ 0.638 µg/mL)	–	–	–	–
NC(=O)c1cccc(-c2ccc(CO[C@@H]3COc4nc([N+](=O)[O-])cn4C3)cc2)c1	2.8 (≈ 1.1 µg/mL)	< 3.90	6.7 (≈ 2.64 µg/mL)	–	–	–	–
CS(=O)(=O)c1ccc(-c2ccc(CO[C@@H]3COc4nc([N+](=O)[O-])cn4C3)cc2)cc1	0.67 (≈ 0.288 µg/mL)	< 3.90	14 (≈ 6.01 µg/mL)	–	–	–	–
Nc1ccc(-c2ccc(CO[C@@H]3COc4nc([N+](=O)[O-])cn4C3)cc2)cc1	0.49 (≈ 0.18 µg/mL)	< 3.90	1.9 (≈ 0.696 µg/mL)	–	–	–	–
O=[N+]([O-])c1cn2c(n1)OC[C@@H](OCc1ccc(-c3ccc(Cl)c(C(F)(F)F)c3)cc1)C2	0.035 (≈ 0.0159 µg/mL)	< 3.90	1.9 (≈ 0.862 µg/mL)	30	7.7	96	92
O=[N+]([O-])c1cn2c(n1)OC[C@@H](OCc1ccccc1-c1cccc(OC(F)(F)F)c1)C2	1.9 (≈ 0.827 µg/mL)	< 3.90	6.3 (≈ 2.74 µg/mL)	–	–	–	–
N#Cc1ccc(-c2ccccc2CO[C@@H]2COc3nc([N+](=O)[O-])cn3C2)cc1	8.4 (≈ 3.16 µg/mL)	< 3.90	19 (≈ 7.15 µg/mL)	–	–	–	–
O=[N+]([O-])c1cn2c(n1)OC[C@@H](OCc1ccccc1-c1ccccc1OC(F)(F)F)C2	1.2 (≈ 0.522 µg/mL)	< 3.90	6.2 (≈ 2.7 µg/mL)	–	–	–	–
N#Cc1ccc(-c2ccc(CO[C@@H]3COc4nc([N+](=O)[O-])cn4C3)cc2)cc1	0.025 (≈ 0.00941 µg/mL)	< 3.90	0.58 (≈ 0.218 µg/mL)	4500	3.6	58	95
O=[N+]([O-])c1cn2c(n1)OC[C@@H](OCc1ccc(-c3ccc(OCCCO)cc3)cc1)C2	0.6 (≈ 0.255 µg/mL)	< 3.90	2.2 (≈ 0.936 µg/mL)	–	–	–	–
O=[N+]([O-])c1cn2c(n1)OC[C@@H](OCc1ccccc1-c1ccc(F)cc1)C2	1.2 (≈ 0.443 µg/mL)	< 3.90	3.4 (≈ 1.26 µg/mL)	–	–	–	–
O=[N+]([O-])c1cn2c(n1)OC[C@@H](OCc1cccc(-c3ccc(O)cc3)c1)C2	0.54 (≈ 0.198 µg/mL)	< 3.90	5.8 (≈ 2.13 µg/mL)	–	–	–	–
O=[N+]([O-])c1cn2c(n1)OC[C@@H](OCc1ccc(-c3ccc(C(F)(F)F)cc3)cc1)C2	0.03 (≈ 0.0126 µg/mL)	< 3.90	1.4 (≈ 0.587 µg/mL)	1100	72	85	60
CC(=O)c1ccc(-c2ccccc2CO[C@@H]2COc3nc([N+](=O)[O-])cn3C2)cc1	17 (≈ 6.69 µg/mL)	< 3.90	36 (≈ 14.2 µg/mL)	–	–	–	–
O=[N+]([O-])c1cn2c(n1)OC[C@@H](OCc1cccc(-c3ccccc3OC(F)(F)F)c1)C2	0.46 (≈ 0.2 µg/mL)	< 3.90	3.3 (≈ 1.44 µg/mL)	–	–	–	–
O=[N+]([O-])c1cn2c(n1)OC[C@@H](OCc1cccc(-c3cccc(O)c3)c1)C2	0.3 (≈ 0.11 µg/mL)	< 3.90	3.7 (≈ 1.36 µg/mL)	–	–	–	–
CCOc1ccccc1-c1ccc(CO[C@@H]2COc3nc([N+](=O)[O-])cn3C2)cc1	0.03 (≈ 0.0119 µg/mL)	< 3.90	0.82 (≈ 0.324 µg/mL)	540000	0.15	0.2	50

Compound	MIC [1] [µM]	pIC50 [2]	MIC [3] [µM]	CFU [4]	fold change (FC) [5]	remaining at 1 h [6] [%]	remaining at 1 h [7] [%]
CN(C)CCOc1cccc(-c2ccc(CO[C@@H]3COc4nc([N+](=O)[O-])cn4C3)cc2)c1	1.5 (≈ 0.658 µg/mL)	< 3.90	18 (≈ 7.89 µg/mL)	–	–	–	–
O=[N+]([O-])c1cn2c(n1)OC[C@@H](OCc1ccccc1-c1cccc(F)c1)C2	0.62 (≈ 0.229 µg/mL)	< 3.90	3 (≈ 1.11 µg/mL)	–	–	–	–
COc1ccc(-c2ccccc2CO[C@@H]2COc3nc([N+](=O)[O-])cn3C2)cc1F	1.8 (≈ 0.719 µg/mL)	< 3.90	3.8 (≈ 1.52 µg/mL)	–	–	–	–
NC(=O)c1ccc(-c2ccc(CO[C@@H]3COc4nc([N+](=O)[O-])cn4C3)cc2)cc1	2.1 (≈ 0.828 µg/mL)	< 3.90	15 (≈ 5.92 µg/mL)	–	–	–	–
O=[N+]([O-])c1cn2c(n1)OC[C@@H](OCc1ccccc1-c1ccc(OC(F)(F)F)cc1)C2	2.3 (≈ 1 µg/mL)	< 3.90	4.3 (≈ 1.87 µg/mL)	–	–	–	–
O=[N+]([O-])c1cn2c(n1)OC[C@@H](OCc1ccc(-c3ccc(O)cc3)cc1)C2	0.64 (≈ 0.235 µg/mL)	< 3.90	4.3 (≈ 1.58 µg/mL)	–	–	–	–
O=[N+]([O-])c1cn2c(n1)OC[C@@H](OCc1ccc(-c3ccc(OC(F)(F)F)cc3)cc1)C2	0.035 (≈ 0.0152 µg/mL)	< 3.90	1.3 (≈ 0.566 µg/mL)	<2	>205	–	–
O=[N+]([O-])c1cn2c(n1)OC[C@@H](OCc1cccc(-c3ccc(OCCCN4CCOCC4)cc3)c1)C2	0.69 (≈ 0.341 µg/mL)	< 3.90	11 (≈ 5.44 µg/mL)	–	–	–	–
O=[N+]([O-])c1cn2c(n1)OC[C@@H](OCc1ccc(-c3ccc(OC(F)(F)F)c(Cl)c3)cc1)C2	0.03 (≈ 0.0141 µg/mL)	< 3.90	0.9 (≈ 0.423 µg/mL)	6.4	281	84	90
CSc1ccc(-c2ccccc2CO[C@@H]2COc3nc([N+](=O)[O-])cn3C2)cc1	1.3 (≈ 0.517 µg/mL)	< 3.90	3.4 (≈ 1.35 µg/mL)	–	–	–	–
COc1cccc(-c2ccc(CO[C@@H]3COc4nc([N+](=O)[O-])cn4C3)cc2)c1	0.27 (≈ 0.103 µg/mL)	< 3.90	1.9 (≈ 0.725 µg/mL)	–	–	–	–
O=[N+]([O-])c1cn2c(n1)OC[C@@H](OCc1ccc(-c3ccc(F)cc3)cc1)C2	0.015 (≈ 0.00554 µg/mL)	< 3.90	1.4 (≈ 0.517 µg/mL)	5400	3	55	75
N#Cc1cccc(-c2ccccc2CO[C@@H]2COc3nc([N+](=O)[O-])cn3C2)c1	0.8 (≈ 0.301 µg/mL)	< 3.90	8.2 (≈ 3.09 µg/mL)	–	–	–	–
O=[N+]([O-])c1cn2c(n1)OC[C@@H](OCc1ccc(-c3ccc(Cl)c(OC(F)F)c3)cc1)C2	0.03 (≈ 0.0136 µg/mL)	< 3.90	1.1 (≈ 0.497 µg/mL)	150	10	86	83
O=[N+]([O-])c1cn2c(n1)OC[C@@H](OCc1ccccc1-c1ccccc1)C2	0.64 (≈ 0.225 µg/mL)	< 3.90	2.5 (≈ 0.878 µg/mL)	–	–	–	–
O=[N+]([O-])c1cn2c(n1)OC[C@@H](OCc1ccc(-c3ccc(C(F)(F)F)cc3Cl)cc1)C2	0.03 (≈ 0.0136 µg/mL)	< 3.90	1.4 (≈ 0.635 µg/mL)	540	7.2	93	92
CC(=O)c1ccc(-c2cccc(CO[C@@H]3COc4nc([N+](=O)[O-])cn4C3)c2)cc1	0.3 (≈ 0.118 µg/mL)	< 3.90	1.9 (≈ 0.747 µg/mL)	–	–	–	–
O=[N+]([O-])c1cn2c(n1)OC[C@@H](OCc1ccc(-c3ccc(OC(F)(F)F)c(F)c3)cc1)C2	0.03 (≈ 0.0136 µg/mL)	< 3.90	0.34 (≈ 0.154 µg/mL)	4.3	419	86	93
O=[N+]([O-])c1cn2c(n1)OC[C@@H](OCc1ccc(-c3ccc(OCCO)cc3)cc1)C2	0.55 (≈ 0.226 µg/mL)	< 3.90	3.3 (≈ 1.36 µg/mL)	–	–	–	–
O=[N+]([O-])c1cn2c(n1)OC[C@@H](OCc1cccc(-c3cccc(OCCCN4CCOCC4)c3)c1)C2	1.4 (≈ 0.692 µg/mL)	< 3.90	11 (≈ 5.44 µg/mL)	–	–	–	–
CC(=O)c1ccc(-c2ccc(CO[C@@H]3COc4nc([N+](=O)[O-])cn4C3)cc2)cc1	0.04 (≈ 0.0157 µg/mL)	< 3.90	0.73 (≈ 0.287 µg/mL)	110000	<0.01	70	36
O=[N+]([O-])c1cn2c(n1)OC[C@@H](OCc1ccc(OC(F)(F)F)cc1)C2 [PRETOMANID]	0.5 (≈ 0.18 µg/mL)	< 3.90	2.6 (≈ 0.934 µg/mL)	–	1	–	82
